The source made the active and inactive calls. The rule behind the calls is not given here.
Experiments:
Assay type in all cases: functional
SK-OV-3 = experiment: Cytotoxicity against human SKOV3 cells after 2 days by sulforhodamine B assay; details: SK-OV-3, 48 h
Procedure, shortened: (§1)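 NCI60 multi-dose screen, 59 human tumour lines available. Cells exposed to compound across a 5-log mol/L concentration range for 2 days, then fixed and stained with sulphorhodamine B, optical density read. Growth inhibition calculated against time-zero control and untreated cells. GI50 derived from the dose series, average of two replicates.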

SN12C = experiment: Cytotoxicity against human SN12C cells after 2 days by sulforhodamine B assay; details: 48 h; procedure, shortened: as §1
KM12 = experiment: Cytotoxicity against human KM12 cells after 2 days by sulforhodamine B assay; details: KM12, 48 h; procedure, shortened: as §1
SF-295 = experiment: Cytotoxicity against human SF295 cells after 2 days by sulforhodamine B assay; details: SF-295, 48 h; procedure, shortened: as §1
SR = experiment: Cytotoxicity against human SR cells after 2 days by sulforhodamine B assay; details: 48 h
Procedure, shortened: (§2)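 NCI DTP NCI60 multi-dose screen (59 human tumour lines available). Cells exposed to compound over a 5-log mol/L concentration range for 2 days, then fixed and stained with sulphorhodamine B, with optical density read. Growth inhibition calculated relative to time-zero cells and untreated cells, giving GI50 (half-maximal growth inhibition concentration). Average of two replicates.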

U-251 = experiment: Cytotoxicity against human U251 cells after 2 days by sulforhodamine B assay; details: U-251, 48 h; procedure, shortened: as §2
SW-620 = experiment: Cytotoxicity against human SW620 cells after 2 days by sulforhodamine B assay; details: SW-620, 48 h; procedure, shortened: as §2
SK-MEL-5 = experiment: Cytotoxicity against human SK-MEL-5 cells after 2 days by sulforhodamine B assay; details: SK-MEL-5, 48 h; procedure, shortened: as §1
OVCAR-3 = experiment: Cytotoxicity against human OVCAR3 cells after 2 days by sulforhodamine B assay; details: OVCAR-3, 48 h; procedure, shortened: as §1
[1] = Cytotoxicity against human NCI-ADR-RES cells after 2 days by sulforhodamine B assay; details: 48 h; procedure, shortened: as §1
TK-10 = experiment: Cytotoxicity against human TK10 cells after 2 days by sulforhodamine B assay; details: TK-10, 48 h; procedure, shortened: as §2
COLO 205 = experiment: Cytotoxicity against human COLO205 cells after 2 days by sulforhodamine B assay; details: COLO 205, 48 h; procedure, shortened: as §1
LOX IMVI = experiment: Cytotoxicity against human LOXIMVI cells after 2 days by sulforhodamine B assay; details: 48 h; procedure, shortened: as §1
OVCAR-4 = experiment: Cytotoxicity against human OVCAR4 cells after 2 days by sulforhodamine B assay; procedure, shortened: as §1
T47D = experiment: Cytotoxicity against human T47D cells after 2 days by sulforhodamine B assay; details: 48 h; procedure, shortened: as §2
UACC-62 = experiment: Cytotoxicity against human UACC62 cells after 2 days by sulforhodamine B assay; details: UACC-62, 48 h; procedure, shortened: as §2
NCI-H522 = experiment: Cytotoxicity against human NCI-H522 cells after 2 days by sulforhodamine B assay; details: NCI-H522, 48 h; procedure, shortened: as §1
SNB-75 = experiment: Cytotoxicity against human SNB75 cells after 2 days by sulforhodamine B assay; details: SNB-75, 48 h; procedure, shortened: as §2
A498 = experiment: Cytotoxicity against human A498 cells after 2 days by sulforhodamine B assay; details: A498, 48 h; procedure, shortened: as §1
HOP-62 = experiment: Cytotoxicity against human HOP62 cells after 2 days by sulforhodamine B assay; details: HOP-62, 48 h; procedure, shortened: as §1
786-0 = experiment: Cytotoxicity against human 786-0 cells after 2 days by sulforhodamine B assay; details: 786-0, 48 h; procedure, shortened: as §1
HT-29 = experiment: Cytotoxicity against human HT-29 cells after 2 days by sulforhodamine B assay; details: HT-29, 48 h; procedure, shortened: as §1
ACHN = experiment: Cytotoxicity against human ACHN cells after 2 days by sulforhodamine B assay; details: 48 h; procedure, shortened: as §1
CAKI-1 = experiment: Cytotoxicity against human CAKI-1 cells after 2 days by sulforhodamine B assay; details: CAKI-1, 48 h; procedure, shortened: as §1
OVCAR-8 = experiment: Cytotoxicity against human OVCAR8 cells after 2 days by sulforhodamine B assay; details: OVCAR-8, 48 h; procedure, shortened: as §1
M14 = experiment: Cytotoxicity against human M14 cells after 2 days by sulforhodamine B assay; details: M14, 48 h; procedure, shortened: as §1
UACC-257 = experiment: Cytotoxicity against human UACC257 cells after 2 days by sulforhodamine B assay; details: UACC-257, 48 h; procedure, shortened: as §2
IGROV-1 = experiment: Cytotoxicity against human IGROV1 cells after 2 days by sulforhodamine B assay; details: IGROV-1, 48 h; procedure, shortened: as §1
SK-MEL-28 = experiment: Cytotoxicity against human SK-MEL-28 cells after 2 days by sulforhodamine B assay; details: SK-MEL-28, 48 h; procedure, shortened: as §1
UO-31 = experiment: Cytotoxicity against human UO31 cells after 2 days by sulforhodamine B assay; details: UO-31, 48 h; procedure, shortened: as §2
SNB-19 = experiment: Cytotoxicity against human SNB19 cells after 2 days by sulforhodamine B assay; details: SNB-19, 48 h; procedure, shortened: as §2
[2] = read-out: LC50 (the source's name)

CC/C(=C(/c1ccc(OCCN(C)C)cc1)c1ccc(OC(=O)CCCCCCCCC(=O)C2=C(C)/C(=C/c3[nH]c(-c4ccc[nH]4)cc3OC)N=C2C)cc1)c1ccccc1
GI50 (SK-OV-3): > 100 µM
LC50 (concentration killing 50% of starting cells) (SK-OV-3): > 100 µM
TGI (SK-OV-3): > 100 µM
GI50 (SN12C): 7.59 µM
TGI (SN12C): > 100 µM
CC50 (SN12C; [2]): > 100 µM
GI50 (KM12): 5.25 µM
LC50 (KM12): > 100 µM
TGI (KM12): > 100 µM
GI50 (SF-295): 10.7 µM
LC50 (SF-295): > 100 µM
TGI (SF-295): 61.7 µM
GI50 (SR): 4.07 µM
LC50 (concentration giving 50% net cell kill) (SR): > 100 µM
TGI (SR): > 100 µM
GI50 (U-251): 6.61 µM
LC50 (U-251): > 100 µM
TGI (U-251): > 100 µM
GI50 (SW-620): 3.72 µM
LC50 (concentration killing 50% of cells) (SW-620): 56.2 µM
TGI (SW-620): 14.1 µM
GI50 (SK-MEL-5): 1.62 µM
LC50 (concentration killing 50% of cells) (SK-MEL-5): 6.46 µM
TGI (SK-MEL-5): 3.24 µM
GI50 (OVCAR-3): 11 µM
LC50 (OVCAR-3): > 100 µM
TGI (OVCAR-3): > 100 µM
GI50 [1]: 31.6 µM
TGI [1]: > 100 µM
CC50 [1, 2]: > 100 µM
GI50 (TK-10): 20.9 µM
LC50 (TK-10): > 100 µM
TGI (TK-10): > 100 µM
GI50 (COLO 205): 8.13 µM
LC50 (concentration killing 50% of cells) (COLO 205): > 100 µM
TGI (COLO 205): 77.6 µM
GI50 (LOX IMVI): 2.34 µM
LC50 (LOX IMVI): 27.5 µM
TGI (LOX IMVI): 5.89 µM
Activity (OVCAR-4): inactive
LC50 (concentration killing 50% of cells) (OVCAR-4; OVCAR-4, 48 h): > 100 µM
TGI (OVCAR-4; OVCAR-4, 48 h): > 100 µM
GI50 (T47D): 3.55 µM
LC50 (concentration killing 50% of cells) (T47D): > 100 µM
TGI (T47D): > 100 µM
GI50 (UACC-62): 3.39 µM
TGI (UACC-62): 18.2 µM
CC50 (UACC-62; [2]): > 100 µM
GI50 (NCI-H522): 21.4 µM
LC50 (NCI-H522): > 100 µM
TGI (NCI-H522): > 100 µM
GI50 (SNB-75): 4.17 µM
LC50 (concentration killing 50% of starting cells) (SNB-75): > 100 µM
TGI (SNB-75): > 100 µM
GI50 (A498): 15.1 µM
LC50 (A498): > 100 µM
TGI (A498): 72.4 µM
GI50 (HOP-62): 16.9 µM
TGI (HOP-62): > 100 µM
CC50 (HOP-62; [2]): > 100 µM
GI50 (786-0): 5.25 µM
LC50 (concentration killing 50% of cells) (786-0): > 100 µM
TGI (786-0): > 100 µM
GI50 (HT-29): 5.13 µM
LC50 (HT-29): > 100 µM
TGI (HT-29): > 100 µM
GI50 (ACHN): 7.76 µM
LC50 (concentration killing 50% of cells) (ACHN): > 100 µM
TGI (ACHN): > 100 µM
GI50 (CAKI-1): 6.92 µM
LC50 (concentration killing 50% of the cells present at time zero) (CAKI-1): > 100 µM
TGI (CAKI-1): > 100 µM
GI50 (OVCAR-8): 9.12 µM
LC50 (OVCAR-8): > 100 µM
TGI (OVCAR-8): > 100 µM
GI50 (M14): 2.14 µM
TGI (M14): 4.47 µM
CC50 (M14; [2]): 9.33 µM
GI50 (UACC-257): 63.1 µM
TGI (UACC-257): > 100 µM
CC50 (UACC-257; [2]): > 100 µM
GI50 (IGROV-1): 22.9 µM
LC50 (IGROV-1): > 100 µM
TGI (IGROV-1): > 100 µM
GI50 (SK-MEL-28): 43.6 µM
LC50 (SK-MEL-28): > 100 µM
TGI (SK-MEL-28): > 100 µM
GI50 (UO-31): 4.47 µM
LC50 (UO-31): > 100 µM
TGI (UO-31): > 100 µM
GI50 (SNB-19): 6.31 µM
TGI (SNB-19): > 100 µM
CC50 (SNB-19; [2]): > 100 µM
